Measurements: the RNAGym collection of RNA variant scans (doi:10.1126/science.aae0568)
Fewer inactive variants are shown than the library holds.

B1: tRNA (parent)
chain: GUUCCGUUGGCGUAAUGGUAACGCGUCUCCCUCCUAAGGAGAAGACUGCGGGUUCGAGUCCCGUACGGAACG

Variants of: B1
Experiment: yeast fitness relative to wild type (ratio to wild type); higher = fitter; tRNA-Arg(CCU), competitive growth, 37 C, YPD
Method in brief: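 Amplicons of the tRNA-Arg(CCU) gene were sequenced, 100-nucleotide paired-end, from the start population and from each end population of a pooled yeast competition. The competition, in six parallel replicates, lasted 24 hours in YPD at 37°C. Fitness relative to wild type was calculated from changes in genotype frequencies. Genotypes had to have ≥ 100 starting reads, and estimates < 0.5 were set to 0.5.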

Point of comparison: GUUCCGUUGGCCUAAUGGUAACGCGUCUCCUUCCUAAGGAGAAGACUGCGGGUUCGAGUCCCGUACGCAACG [G12C C31U G68C], yeast fitness 0.505. Against it:
- GUUCCGUUGGCGUAAUGGUUACGGGUCUCCCUCCUAAGGAGAAGACUGGGGGUUCGAGUCCCGUACGGAACG [A20U C24G C49G] — lower, ≤ 0.5
- GUUCCGUUGGCGAAAUGGUAACGCGUCUCCCUCCUAAGGAGAAGACAGCGGGUUCGAGUACCGUACGGCACG [U13A U47A C60A A69C] — higher, 0.525
- GUUCCGUUCGGGUAAUGGUUACGCGUCUCCUUCCUAACGAGAAGACUGCGGGUUCGAGUCCCGUACGGAACG [G9C C11G A20U C31U G38C] — lower, ≤ 0.5
- GUUCCGUUGGCGUAAGGGUAACGCGUCUCCCUCCUAAGGAGAAGACUGCGAGUUCGAGUCCCGUACGGAACG [U16G G51A] — higher, 0.783
- GUUCCGUUGACGUAAUGGUAACGCGUCUCCCUCCUAAGGAGAAGACUGCGGGUUCGCGCCCCGUACGGAACG [G10A A57C U59C] — lower, ≤ 0.5
- GUUCCGUUGGCGUAAUGGUAACGCGUCUCCCUCCUAAGGAGAAGAUUGCGGGUUCGACUACCGUACGGAACG [C46U G58C C60A] — higher, 0.637
- GUUCCGUUGGGGUAAUGGUAACGCGUCUCCCUCCUAAGGAGAAGGCUGUGGGUUAGAGUCCCGUACGGAUCG [C11G A45G C49U C55A A70U] — lower, ≤ 0.5
- GUUCCGUUGGCGUAAUGGUAACGGGUCCCCCUCCUAAGGAGAUGACUGCGGGUUCGAGUACCGUACGGAACG [C24G U28C A43U C60A] — lower, ≤ 0.5
- GUUCCAUUGGCGUAAUGGCAACGCGUCUCCCUCCUAAGGACAAGACUGCGGGUUCGAGUCCCGUACGGAACG [G6A U19C G41C] — higher, 0.67
- GUUCCGUUGGCGUAAUGGUAACGCGUCUCCCUCUUAAGGAGAAGACUGCGGGUUCGAGUCCCGUACGGUACG [C34U A69U] — higher, 0.667
- GUUCCGUUGGCGUAAUGGUAACGCGUUUCCCUCCUAAGGAGAAGACUGCGGGUUUGAGUUCCGUACGGAUCG [C27U C55U C60U A70U] — lower, ≤ 0.5
- GUUCCGUUGGCGUAAUGGUAACGCGUCUCCCUCCUAAGGAGAGGAGUGCGGGUUCCAGUCCCGUACGGAACG [A43G C46G G56C] — lower, ≤ 0.5
- GUUCCGUUGCCGUAAUGGUAACGCGUUUCCCUCCUAAGGAGAAGACUGCGGGUUCGAGUCCCGUACGGAACG [G10C C27U] — higher, 0.679
- GUUCCGUUGGCGUAAUGAUAACGCGUCUCGCUCCUAAGGAGAACACUGCGGGUUCGAGUCCCGUACGGAACG [G18A C30G G44C] — higher, 0.646
- GUUCCGUUGGCGUAAUGGUAACGCGUCUCCGUGCUAAGGAGAAGACUGCGGGUUCGUGUCCCGUUCGGAACG [C31G C33G A57U A65U] — lower, ≤ 0.5
- GUUCCGUUGGCGUAAUGGUAACGCGUCUCCCUCCUAAGGAGAAGAGUCCGGGUUCGAGUCCCGUACGGAACG [C46G G48C] — higher, 1.02
- GUUCCGUUGGCGUAAUGGUACCGCGUCUUCCUCCUAAGGAGAAGACUGCGGGUUCGUGUUCUGUAUGGAACG [A21C C29U A57U C60U C62U C66U] — higher, 0.564
- GUUCCGUUGGCGUAAUGGUAACGUGUCUCCCUCUUAAGGAGAAGACUGCGGGUUCGUGUCCCGUACCGAACG [C24U C34U A57U G67C] — lower, ≤ 0.5
- GUCCCGUUGGUGUAAUGGUAACGCGUCUCCCUCCUCAGGAGAAGACUGCGGGUUCGAGUCCCGUCUGGAACG [U3C C11U A36C A65C C66U] — lower, ≤ 0.5
- GUCCCGUUGGCGUAAUGGUAACGCGUCUCCCUCCUAAGGAGAAGACUGCGGGUUAGAGUACCGUACGGAACG [U3C C55A C60A] — lower, ≤ 0.5
- GUUCCGUCGGCGUAGUGGAAACGCGUCUACCUCCUGAGGAGAAGACUGCGAGUUCGAGUCCCGUACGGAACG [U8C A15G U19A C29A A36G G51A] — lower, ≤ 0.5
- GUUCCGUCGGCGUAAUGGUAACGCGUCUCCCUCCUAAGGAGAAGUCUGCGGGUUCGAGUCCCGUUCGGAACG [U8C A45U A65U] — higher, 0.709
- GUUCCGUUGGCGUAAUGGUAACGCGUCUCCCUCCUAAGGAGAAGACUGCGGGUUCGUGUCUCGUACGGAACG [A57U C61U] — higher, 0.642
- GUUCCGUUGGCGUAAUGGUAACGCGUCUCCCCCCUAAGGAGAAGAGUGCGGGUUCGAGCCCCCUACGCAACG [U32C C46G U59C G63C G68C] — lower, ≤ 0.5
- GUUCCGUUGGCGUAAUGGUAACGGGUUUCCCUCCUAAGGUGAAGACUGCGGGUUCGAGCCCCGUACGGAACG [C24G C27U A40U U59C] — lower, ≤ 0.5
- GUUCCGUUGGCGUGAUGGUAACGGGUCUCCUUCCUAAGGAGAAGACUGCGGGUUCGAGUCCCGUACGAAACG [A14G C24G C31U G68A] — lower, ≤ 0.5
- GUUCCGUUGGCGUAAUGGUGACGCGUCUCCCUCCUAAGGAGAAGACUGCGGGUUCGAGUCCCGUAAGGAACG [A20G C66A] — higher, 0.635
- GUUCCGUUGGCGUAAUGGUAACGCGUCUCCCUCCUACGGAGAAGACUGCGGGUUCGAGUCCCGUGCGGAACG [A37C A65G] — higher, 0.94
- GUUACGUUGGCGUAAUGGUAAAGCGUCUCCCUACUAAGCAGAAGACUGCGGGUUCGAGUCCCGUACGGAACG [C4A C22A C33A G39C] — lower, ≤ 0.5
- GUUCCGUUGGCGUAAUGGUAACGCGUGUCCCUCCUAAGGAGAGGACUGCGGGUUCGAGUCCCGUACGGAGCG [C27G A43G A70G] — lower, ≤ 0.5
- GUUCCGUCGGCGUAAUGGUGACGCGUCUCCCUCCUAAGGAGAAGACUGCGGGUUCGAGUCCCGUAUGGAACG [U8C A20G C66U] — higher, 0.624
- GUUCCGUUGGCGUAAUGGUAACGCGUCUCCCUCUUAUGGAAAAGACUGCCGGUUCGAGUCCCGUACGGAACG [C34U A37U G41A G50C] — lower, ≤ 0.5
- GUUCCGUUGGAGUAAUGGUAACGCGUCUCCCUCCUAAGGAGGUGAUUGCGGGUUCGAGUCCCGUACAGCACG [C11A A42G A43U C46U G67A A69C] — lower, ≤ 0.5
- GUUCCGUUGGCGUCAUGGUAACGCGUCUCCCUCCUGAGGAGAAGACUGCGGGUUCGAGUCCAGUACGGAACG [A14C A36G C62A] — lower, ≤ 0.5
- GUUGUGUUGGCGUAAUGGUAACGCGUCUCCCUCCUAAGGAGAAGACUGCGGGUUCGAAUCCCGUACGGACCG [C4G C5U G58A A70C] — lower, ≤ 0.5
- GUUCCGUUGGCGUAAUGGUAGCGCGUCUCCCUCCUAAGGAGAAGACUGCGGGUUCGAGACCCGAACGGAACG [A21G U59A U64A] — lower, ≤ 0.5
